Data set [1] has as its target T1, Enoyl-[acyl-carrier-protein] reductase [NADH] (Mycobacterium tuberculosis, UniProt P9WGR1).
T1 sequence (P9WGR1 whole entry): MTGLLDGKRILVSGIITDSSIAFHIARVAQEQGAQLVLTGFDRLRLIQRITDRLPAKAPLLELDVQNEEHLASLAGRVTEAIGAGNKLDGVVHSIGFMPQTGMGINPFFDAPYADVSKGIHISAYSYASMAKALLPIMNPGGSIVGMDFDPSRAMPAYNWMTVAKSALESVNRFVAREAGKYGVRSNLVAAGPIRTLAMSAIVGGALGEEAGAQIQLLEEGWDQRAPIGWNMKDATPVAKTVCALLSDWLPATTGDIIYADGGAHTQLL
As to the kind of experiment: Binding affinity to Mycobacterium tuberculosis InhA assessed as dissociation constant at 250 uM at 20 degreeC in presence of NADH by fluorescence spectroscopy. An outline of the steps: (§1)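 Titration of pre-formed MtInhA:NADH complex (2 mL of 3 μM enzyme with 20 μM NADH), adding microliter aliquots of 250 μM ligand stock with dilution kept ≤1%. Intrinsic fluorescence read at 295 nm excitation, 310–500 nm emission. Temperatures 15, 20, 25 and 30 °C. KD is fitted to a hyperbolic isotherm. ΔH°, ΔS° and ΔG° come from van't Hoff analysis of KD across temperatures.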

In data set [2] the target is T1, Enoyl-[acyl-carrier-protein] reductase [NADH]. Description: Binding affinity to Mycobacterium tuberculosis InhA assessed as dissociation constant at 250 uM at 30 degreeC in presence of NADH by fluorescence spectroscopy. A digest of the protocol: as §1
Data set [3] in a line: Toxicity in CF-1 mouse assessed as reduction in body weight at 300 uM/kg, po administered daily for 14 days. It is filed as organism-based. As to conditions: in vivo, 336 h, time 14 day. A digest of the protocol:
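Mice were infected with M. tuberculosis H37Rv. From 7 days after infection, test and reference drugs were given daily by oral gavage for 14 days, with a vehicle-only group. Body weight was followed over the course of the experiment.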

The test system of data set [4] is Mycobacterium tuberculosis. As to the kind of experiment: Antibacterial activity against Mycobacterium tuberculosis H37Rv ATCC 27294 infected in CF-1 mouse assessed as reversal of bacterial growth in spleen at 300 to 450 uM/kg, po administered daily for 14 days starting from 7 days post infection. As to conditions: dose 300-450 µM/Kg, time 14.0 day. The data set is classed as functional, organism-based. An outline of the steps: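 Mice treated by gavage from 7 days post-infection for 14 days, daily, at 300 or 450 μM/kg. Lungs and spleen homogenized in saline and plated for CFU. Comparisons are against vehicle and early-control groups.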

Data set [5] is described as follows: Toxicity in mouse assessed as animal death at 300 mg/kg administered as single dose and measured for 14 days. It is filed as organism-based. As to conditions: in vivo, 336 h, time 14 day. A digest of the protocol:
(§2)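 Acute oral toxicity study. At day 14 the animals were euthanized, and kidneys, liver and spleen were weighed and inspected macroscopically.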

Data set [6] in a line: Toxicity in mouse assessed as effect on body weight at 300 mg/kg administered as single dose and measured for 14 days. The data set is classed as organism-based. As to conditions: in vivo, 336 h, time 14 day. An outline of the steps: as §2
Data set [7] can be described thus: Toxicity in mouse at 300 mg/kg administered as single dose and measured for 14 days. The data set is classed as organism-based. As to conditions: in vivo, 336 h, time 14 day. An outline of the steps:
as §2

Molecules are shown by their SMILES. Calls of active or inactive are those of the source. The rule behind the calls is not given here.

Regarding `Cc1cc(Nc2ccc(N3CCCCC3)cc2)c2cc(Br)ccc2n1`, the Kd in data set [1] came to 470 nM; in data set [2] it was 1340 nM. For the same compound, the Activity entry in data set [3], in data set [5], in data set [6] and in data set [7] was “Non-Toxic” each time. Further, the result in data set [4] was inactive.

Source of the values: ChEMBL document CHEMBL5385869, “Novel 4-aminoquinolines: Synthesis, inhibition of the Mycobacterium tuberculosis enoyl-acyl carrier protein reductase, antitubercular activity, SAR, and preclinical evaluation” (Eur J Med Chem, 2023).
